Published values from different studies.
Compare with care: the assays were run in different laboratories. pIC50: −log10 of the molar value.
Effect on: cell growth or viability

O=C(Nc1ccc(Cl)cc1)Nc1cccc(-c2cn(Cc3ccc(Br)cc3)nn2)c1
viability (PC-9; CCK-8; 50 µM, 72 h): 128%

N.N.[Cl][Pt][Cl]
pIC50 (HCT-116; MTT; 24 h): 3.59

C#CCn1c(C(=O)/C=C/c2ccc(F)cc2)nc2ccccc21
pIC50 (HCT-116; LDH; 48 h): 5.19

O=C1[O][Pt]2([NH][C@@H]3CCCC[C@H]3[NH]2)[O]C1=O
pIC50 (HCT-116; MTT): 6.10

N.N.[Cl][Pt][Cl]
pIC50 (HCT-116; MTT; 72 h): 5.09

N.N.[Cl][Pt][Cl]
inhibition (WSUDLCL2; ATP luminescence; 10 µM, 72 h): 100%

S=P1(C2CCCCC2)CCCCC1
pIC50 (HCT-116; MTT; 72 h): < 4.00

N.N.[Cl][Pt][Cl]
pIC50 (SK-OV-3; MTT; 72 h): 4.36

Fc1ccc2c(-c3nc(Cc4ccccc4)cs3)nn(Cc3ccc(Cl)cc3Cl)c2c1
pIC50 (HCT-116; 48 h): 4.17

N.N.[Cl][Pt][Cl]
pIC50 (HCT-116; MTT; 48 h): 4.88

O=C1CCC(N2C(=O)c3cccc4c(Cc5cnn(C6CCN(C(=O)C7(O)CCC7)CC6)c5)ccc2c34)C(=O)N1 (centres unmarked)
pIC50 (NCI-H929): 11.15
